According to ChEMBL document CHEMBL2413016, “Synthesis and in vivo evaluation of [(18)F]2-(4-(4-(2-(2-fluoroethoxy)phenyl)piperazin-1-yl)butyl)-4-methyl-1,2,4-triazine-3,5(2H,4H)-dione ([(18)F]FECUMI-101) as an imaging probe for 5-HT1A receptor agonist in nonhuman primates” (Bioorg Med Chem, 2013):

How the values were obtained:
[1] = Metabolic stability of the compound in baboon plasma assessed as unmetabolized parent fraction after 2 mins by HPLC analysis; assay type: ADME, cell-free; conditions: papio anubis, read-out: Stability
Outline: (§1)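 Radiotracer given as an iv bolus to anesthetized baboons. Arterial blood was drawn at 2, 12, 30, 60, 90, 120, 150 and 180 min and centrifuged at 2000 rpm for 1 min. Plasma was mixed with acetonitrile, vortexed and spun at 14,000 rpm for 4 min. The supernatant was counted, then analysed by reversed-phase HPLC with radioactivity detection. Parent percentage was corrected for background and decay, with a QC standard run at the start and end.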

[2] = test system: Nucleic Acid; assay: Ratio of drug level in hippocampus to cerebellum in baboon at 111 +/- 18 MBq, iv after 175 mins by PET analysis; assay type: ADME, organism-based; conditions: papio anubis, in vivo
[3] = Drug uptake in baboon prefrontal cortex at 111 +/- 18 MBq, iv by PET analysis in presence of WAY100635; assay type: ADME, organism-based; conditions: papio anubis, in vivo
Outline: (§2)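 Baboon PET run as for baseline: ketamine/isoflurane anesthesia, iv bolus of tracer, 180 min 3-D acquisition, right and left regions averaged. WAY100635 maleate (0.5 mg/kg iv in 12 mL saline) was given at 50–60 min after tracer injection as a chase/blocking challenge.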

[4] = Tmax in baboon hippocampus at 111 +/- 18 MBq, iv by PET analysis; assay type: ADME, organism-based; conditions: papio anubis, in vivo
Outline: (§3)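 Two fasted male baboons were given ketamine (10 mg/kg im) and kept under 1.5–2.0% isoflurane, with core temperature held at 37 °C. Tracer in 10% ethanol/90% saline was given as an iv bolus, and 3-D emission data were acquired for 180 min. Regional time-activity curves came from regions of interest, with right and left regions averaged.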

[5] = Drug uptake in baboon caudate at 111 +/- 18 MBq, iv by PET analysis in presence of WAY100635; assay type: ADME, organism-based; conditions: papio anubis, in vivo; outline: as §2
[6] = test system: Nucleic Acid; assay: Ratio of drug level in dorsal raphe nucleus to cerebellum in baboon at 111 +/- 18 MBq, iv after 175 mins by PET analysis; assay type: ADME, organism-based; conditions: papio anubis, in vivo
[7] = test system: Papio anubis; assay: Drug metabolism in baboon at 111 +/- 18 MBq, iv after 2 to 180 mins; assay type: ADME, organism-based; conditions: in vivo; outline: as §1
[8] = Drug uptake in baboon insular cortex at 111 +/- 18 MBq, iv by PET analysis in presence of WAY100635; assay type: ADME, organism-based; conditions: papio anubis, in vivo; outline: as §2
[9] = test system: Nucleic Acid; assay: Ratio of drug level in prefrontal cortex to cerebellum in baboon at 111 +/- 18 MBq, iv after 175 mins by PET analysis; assay type: ADME, organism-based; conditions: papio anubis, in vivo
[10] = Tmax in baboon cingulate cortex at 111 +/- 18 MBq, iv by PET analysis; assay type: ADME, organism-based; conditions: papio anubis, in vivo; outline: as §3
[11] = Drug uptake in baboon anterior cingulate at 111 +/- 18 MBq, iv by PET analysis in presence of WAY100635; assay type: ADME, organism-based; conditions: papio anubis, in vivo; outline: as §2
[12] = Drug uptake in baboon cerebellum at 111 +/- 18 MBq, iv by PET analysis in presence of WAY100635; assay type: ADME, organism-based; conditions: papio anubis, in vivo; outline: as §2
[13] = Drug uptake in baboon temporal cortex at 111 +/- 18 MBq, iv by PET analysis in presence of WAY100635; assay type: ADME, organism-based; conditions: papio anubis, in vivo; outline: as §2
[14] = Metabolic stability of the compound in baboon plasma assessed as unmetabolized parent fraction after 12 mins by HPLC analysis; assay type: ADME, cell-free; conditions: papio anubis, read-out: Stability; outline: as §1
[15] = Drug uptake in baboon amygdala at 111 +/- 18 MBq, iv by PET analysis in presence of WAY100635; assay type: ADME, organism-based; conditions: papio anubis, in vivo; outline: as §2
[16] = Tmax in baboon striatum at 111 +/- 18 MBq, iv by PET analysis; assay type: ADME, organism-based; conditions: papio anubis, in vivo
Outline: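 Baseline PET in two fasted male baboons on an ECAT EXACT HR+ scanner. Animals were immobilized with ketamine (10 mg/kg im), kept on 1.5–2.0% isoflurane via endotracheal tube, held at 37 °C core temperature, and hydrated with 0.9% NaCl. Radiotracer in 10% ethanol/saline was given as an iv bolus. Emission was recorded for 180 min in 3-D mode. Region time-activity curves used right/left averaged ROIs.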

[17] = test system: Nucleic Acid; assay: Ratio of drug level in temporal cortex to cerebellum in baboon at 111 +/- 18 MBq, iv after 175 mins by PET analysis; assay type: ADME, organism-based; conditions: papio anubis, in vivo
[18] = Drug uptake in baboon thalamus at 111 +/- 18 MBq, iv by PET analysis in presence of WAY100635; assay type: ADME, organism-based; conditions: papio anubis, in vivo; outline: as §2
[19] = test system: Nucleic Acid; assay: Ratio of drug level in amygdala to cerebellum in baboon at 111 +/- 18 MBq, iv after 175 mins by PET analysis; assay type: ADME, organism-based; conditions: papio anubis, in vivo
[20] = test system: Nucleic Acid; assay: Ratio of drug level in anterior cingulate cortex to cerebellum in baboon at 111 +/- 18 MBq, iv after 175 mins by PET analysis; assay type: ADME, organism-based; conditions: papio anubis, in vivo
[21] = Drug uptake in baboon cingulate at 111 +/- 18 MBq, iv by PET analysis in presence of WAY100635; assay type: ADME, organism-based, Cingulate cortex; conditions: papio anubis, in vivo; outline: as §2
[22] = Tmax in baboon insula cortex at 111 +/- 18 MBq, iv by PET analysis; assay type: ADME, organism-based; conditions: papio anubis, in vivo; outline: as §3
[23] = test system: Plasma; assay: Binding to human plasma proteins
[24] = test system: Nucleic Acid; assay: Ratio of drug level in cingulate cortex to cerebellum in baboon at 111 +/- 18 MBq, iv after 175 mins by PET analysis; assay type: ADME, organism-based; conditions: papio anubis, in vivo
[25] = Metabolic stability of the compound in baboon plasma assessed as unmetabolized parent fraction after 90 mins by HPLC analysis; assay type: ADME, cell-free; conditions: papio anubis, read-out: Stability; outline: as §1
[26] = Drug uptake in baboon hippocampus at 111 +/- 18 MBq, iv by PET analysis in presence of WAY100635; assay type: ADME, organism-based; conditions: papio anubis, in vivo; outline: as §2
[27] = Metabolic stability of the compound in baboon plasma assessed as unmetabolized parent fraction after 150 mins by HPLC analysis; assay type: ADME, cell-free; conditions: papio anubis, read-out: Stability; outline: as §1
[28] = Metabolic stability of the compound in baboon plasma assessed as unmetabolized parent fraction after 180 mins by HPLC analysis; assay type: ADME, cell-free; conditions: papio anubis, read-out: Stability; outline: as §1
[29] = test system: Nucleic Acid; assay: Ratio of drug level in insular cortex to cerebellum in baboon at 111 +/- 18 MBq, iv after 175 mins by PET analysis; assay type: ADME, organism-based; conditions: papio anubis, in vivo
[30] = Tmax in baboon amygdala at 111 +/- 18 MBq, iv by PET analysis; assay type: ADME, organism-based; conditions: papio anubis, in vivo; outline: as §3
[31] = Tmax in baboon cerebellum at 111 +/- 18 MBq, iv by PET analysis; assay type: ADME, organism-based; conditions: papio anubis, in vivo; outline: as §3
[32] = test system: Nucleic Acid; assay: Ratio of drug level in thalamus to cerebellum in baboon at 111 +/- 18 MBq, iv after 175 mins by PET analysis; assay type: ADME, organism-based; conditions: papio anubis, in vivo
[33] = Metabolic stability of the compound in baboon plasma assessed as unmetabolized parent fraction after 120 mins by HPLC analysis; assay type: ADME, cell-free; conditions: papio anubis, read-out: Stability; outline: as §1
[34] = Metabolic stability of the compound in baboon plasma assessed as unmetabolized parent fraction after 30 mins by HPLC analysis; assay type: ADME, cell-free; conditions: papio anubis, read-out: Stability; outline: as §1
[35] = Metabolic stability of the compound in baboon plasma assessed as unmetabolized parent fraction after 60 mins by HPLC analysis; assay type: ADME, cell-free; conditions: papio anubis, read-out: Stability; outline: as §1
[36] = Tmax in baboon prefrontal cortex at 111 +/- 18 MBq, iv by PET analysis; assay type: ADME, organism-based; conditions: papio anubis, in vivo; outline: as §3
[37] = Binding to baboon plasma proteins; conditions: papio anubis

Cn1c(=O)cnn(CCCCN2CCN(c3ccccc3OCC[18F])CC2)c1=O
remaining at 2 min [1]: 98% | Ratio [2]: 4 | Drug uptake [3]: Active | Tmax [4]: 3 min | Drug uptake [5]: Active | Ratio [6]: 1.75 | Drug metabolism [7]: Active | Drug uptake [8]: Active | Ratio [9]: 1.8 | Tmax [10]: 3 min | Drug uptake [11]: Active | Drug uptake [12]: Active | Drug uptake [13]: Active | remaining at 0.2 h [14]: 74% | Drug uptake [15]: Active | Tmax [16]: 3 min | Ratio [17]: 2 | Drug uptake [18]: Active | Ratio [19]: 2.4 | Ratio [20]: 2.5 | Drug uptake [21]: Active | Tmax [22]: 3 min | plasma protein binding [23]: 11.5% | Ratio [24]: 1.8 | remaining at 1.5 h [25]: 32.5% | Drug uptake [26]: Active | remaining at 2.5 h [27]: 21.5% | remaining at 3 h [28]: 18% | Ratio [29]: 2.3 | Tmax [30]: 3 min | Tmax [31]: 3 min | Ratio [32]: 2 | remaining at 2 h [33]: 23.5% | remaining at 0.5 h [34]: 51% | remaining at 1 h [35]: 37% | Tmax [36]: 3 min | plasma protein binding [37]: 35%
